Sampled rows, rich in hits. Any-hit rate of the full collection: about 9.6%.
PTEN del growth: suppresses growth of cells with PTEN deletion; HCT116 PTEN-null viability, CellTiter-Glo, 60 h; active compounds read low; viability, % at 10 µM; 1.2% of 140,000 active; AID 827;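 active = viability at or below a set limit, 4 SD under the median of all tested compounds, cut at about 3.7% in these data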;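 note: PTEN knockout HCT116 line with beta catenin targeted HCT116 as companion control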
TNAP inh noacc: inhibitors of human TNAP without phosphate acceptor | P05186 | purified TNAP, CDP-star luminescence, 30 min | inhibition, % at 20 µM | 0.26% of 200,000 active;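 active = tissue-nonspecific alkaline phosphatase inhibition above about 50% at 20 µM in the single-dose screen, limit read from the data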;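 note: 0% = DMSO negative control and 100% = EDTA positive control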
Target sequence (P05186 whole entry, looked up): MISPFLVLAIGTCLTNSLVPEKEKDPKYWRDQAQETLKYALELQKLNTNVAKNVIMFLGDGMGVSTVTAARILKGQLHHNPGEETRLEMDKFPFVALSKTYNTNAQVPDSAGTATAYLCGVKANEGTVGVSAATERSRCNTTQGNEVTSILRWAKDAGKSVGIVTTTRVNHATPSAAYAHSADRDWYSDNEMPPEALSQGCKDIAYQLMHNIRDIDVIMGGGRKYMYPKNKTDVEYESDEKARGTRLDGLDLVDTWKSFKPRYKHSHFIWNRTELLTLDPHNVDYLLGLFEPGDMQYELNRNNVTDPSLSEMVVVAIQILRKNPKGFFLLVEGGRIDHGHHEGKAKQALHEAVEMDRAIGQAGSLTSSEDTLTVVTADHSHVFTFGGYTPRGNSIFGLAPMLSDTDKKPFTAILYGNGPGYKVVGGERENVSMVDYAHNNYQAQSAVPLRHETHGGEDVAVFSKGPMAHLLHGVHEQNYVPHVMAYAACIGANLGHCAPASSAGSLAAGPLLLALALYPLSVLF
L major viab: Leishmania major promastigote growth inhibition. AID 1063. Leishmania major promastigotes, resazurin fluorescence viability. 9% of 200,000 active. inhibition, % at 10 µM; in the data active = inhibition above about 50%;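 note: promastigotes grown with compound for 44 hours at 28 °C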
TNAP act hi DEA: increases human TNAP activity under high phosphate acceptor concentration; activation factor at 20 µM; 200,000 tested, under 10 active; purified TNAP, CDP-star luminescence, 1 M DEA, 30 min; active compounds read high; 0 = EDTA background, 1 = DMSO-only activity; AID 1136;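 active = activation factor at least 2 at 20 µM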
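Measured by: Luminescent substrate turnover signal | Test system: Human TNAP | Input: TNAP 1/800 final | Dosing: 20 µM single point | Schedule: 30 min, room temperature | Controls: EDTA wells as negative control, DMSO wells as positive control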
TNAP inh hi DEA: TNAP (human) inhibition, high acceptor. P05186. purified TNAP, CDP-star luminescence, 1 M DEA. inhibition, % at 20 µM. 0.03% of 200,000 active;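 active = over 50% inhibition of tissue-nonspecific alkaline phosphatase at 20 µM in the single-dose screen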;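 note: plate controls were DMSO wells for no effect and EDTA-quenched wells as full inhibition for full effect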
bCat KO growth: beta-catenin-lacking colon tumor cell growth suppression | HCT116 beta-catenin knockout viability, CellTiter-Glo, 60 h; active compounds read low | AID 818 | 1.5% of 140,000 active | viability, % at 10 µM;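 active = viability at or under a set limit, the compound median less 4 SD, cut at about 6% in these data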;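 note: 0% = Hyamine 1622 control at 20 µM and 100% = untreated cell control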
Numbers without * were called inactive; . = no result given.

SMILES	PTEN del growth	TNAP inh noacc	L major viab	TNAP act hi DEA	TNAP inh hi DEA	bCat KO growth
CCn1c(C(=O)N2CCC(C(=O)NCc3cccs3)CC2)cc2sccc21	77	-18	3	1	-4	76
CS(=O)(=O)N(C(=O)NC(=O)NC12CC3CC(CC(C3)C1)C2)C1CCCCC1	.	-12	0	1	-4	.
O=C(N/N=C/c1cn(-c2cccs2)nc1-c1ccccc1)c1ccccc1O	16	-10	99*	1.1	-8	20
CC(C)Nc1nc(NC(C)C)nc(N(C#N)CCOc2ccc(Cl)cc2Cl)n1	60	-10	81*	1	-2	65
COc1ccc(/C=C/C(=O)NC(=S)NNC(=O)Cc2cccs2)cc1OC	65	3	99*	1	-1	70
CN(C1=C(NC(=O)c2ccccc2)C(=O)c2ccccc2C1=O)C1CCS(=O)(=O)C1 (stereo unspecified)	5	7	99*	0.9	15	2.7*
CC(C)NC(=O)NC(=O)COC(=O)c1ccc(F)cc1F	100	-9	-7	1	-4	95
C=C(C)CNC(=S)Nc1sc2c(c1C(=O)OCC)CC(C)(C)OC2	95	-8	-2	1	2	86
COc1ccc(CCNC(=O)COC(=O)C23CC4CC(CC(Br)(C4)C2)C3)cc1	100	-13	56*	1.1	-11	98
Fc1ccccc1COc1ccc(Br)cc1CNCc1ccncc1	61	17	100*	1.1	-8	62
Cc1nn(Cc2c(Cl)cccc2Cl)c(Cl)c1/C=C/C(=O)OCC(=O)NCC(F)(F)F	4	-12	-6	1	-2	4.2*
Cc1cc(C)n2cc(CSc3nc4ccccc4s3)nc2n1	89	-6	2	1	1	92
O=C(CN1CCC(n2nnc3cc(C(F)(F)F)ccc32)CC1)N1CCc2ccccc21	.	-11	56*	1.1	-6	94
CCCCn1c(NS(=O)(=O)c2ccccc2)c(S(=O)(=O)c2ccc(C)cc2)c2nc3ccccc3nc21	81	-16	51*	1	-2	82
COc1ccc(/C(N)=N/O)c(OC)c1	.	-2	-5	1	1	.
COc1cc(C(C)=O)ccc1COc1ccc(C(=O)OC(C)C(=O)NC(N)=O)cc1OC (stereo unspecified)	87	-16	-2	1	-1	85
COc1ccc2c(c1)c(=O)oc1cc(OCC(=O)NC3CC3)ccc12	48	-12	-3	1.1	-5	3.8*
O=C(COC(=O)c1cccc(S(=O)(=O)N2CCc3ccccc32)c1)NCc1ccco1	.	-8	-2	1.1	-6	.
O=C(CSc1ccc(Cl)cc1)Nc1cccc(NC(=O)c2ccco2)c1	76	-11	97*	1.1	-6	85
COc1ccc(OC)c(CC(NC(C)=O)C(=O)NC2CCN(c3cc(C)nc4ncnn34)CC2)c1 (stereo unspecified)	.	-6	-6	1	-2	.
CCC(C)NCC(O)COCc1ccc(Cl)cc1 (stereo unspecified)	94	-3	60*	0.9	7	92
CCN1C(=O)/C(=C\c2nc3ccccc3c(=O)n2-c2ccccc2)c2ccccc21	33	0	77*	1	2	53
CCNC(=S)N(Cc1ccco1)Cc1cc2cc3c(cc2[nH]c1=O)OCCO3	83	-6	11	1	-4	84
COc1ccccc1C(=O)C1CCCN(C(=O)Nc2ccccc2F)C1 (stereo unspecified)	.	-4	-1	1	-3	.
Cc1occc1C(=O)N/N=C/C1=C(N2CCOCC2)C(=C\c2ccc(Cl)cc2)/CC1	92	-11	-3	1	5	96
SMILES	PTEN del growth	TNAP inh noacc	L major viab	TNAP act hi DEA	TNAP inh hi DEA	bCat KO growth
CC(=O)c1ccc(NC(=O)C2C3C=CC(C3=C(c3ccccc3)c3ccccc3)C2C(=O)O)cc1 (stereo unspecified)	.	-10	52*	1.1	-6	.
CCCCNC(=O)CNC(=S)N(Cc1ccccc1)Cc1cccnc1	90	2	16	1	-2	91
O=C(COC(=O)c1ccc2c(=O)n3c(nc2c1)CCC3)NC1CCS(=O)(=O)C1 (stereo unspecified)	.	-6	0	1	0	.
Cc1cccn2c(=O)c3cc(C#N)c(=NC(=O)c4ccncc4)n(CCCOC(C)C)c3nc12	50	15	61*	1	0	50
O=C(NNc1nc2ccc(Cl)cc2s1)c1cc(-c2cccs2)nc2ccccc12	3.7*	-56	-9	0.9	6	4.2*
O=C1Cc2ccccc2Sc2c(OCCN3CCCCC3)cccc21	64	-4	100*	0.9	6	57
COc1ccccc1Oc1c(C)oc2c(CN(C)C)c(O)ccc2c1=O	99	-19	0	1	-4	93
CCOc1ccc(/C=N/NC(=O)c2ccc(Cn3cc(Br)cn3)o2)cc1	96	-9	59*	1	2	98
CCOc1ccc2c(c1)C(C)=CC(C)(C)N2S(=O)(=O)c1ccc(C)cc1	.	-2	95*	1	0	.
C=CCNC(=O)c1ccccc1NC(=O)COc1ccccc1	.	-1	-2	1	-2	.
N#Cc1c(-c2cccs2)cc(-c2cccnc2)nc1N	80	-9	53*	1	-1	92
CCCC1(C)Nc2ccccc2-c2nc3ccccc3n21 (stereo unspecified)	82	-16	85*	1.1	-6	82
COc1ccc(S(=O)(=O)N(C)c2ccc(OCC(=O)Nc3cc(C)on3)cc2)cc1	84	-14	-5	1.1	-8	91
Cc1cccc(-n2nnc3c(=O)n(Cc4ccccn4)cnc32)c1	.	-7	-1	1	-3	.
COc1ccc(Nc2cc(C(=O)N3CCc4ccccc4C3)c3ccccc3n2)c(OC)c1	.	-5	56*	1	-2	.
O=C1CC(N2CCN(C/C=C/c3ccccc3)CC2)C(=O)N1Cc1cccs1 (stereo unspecified)	88	-8	89*	1	-3	96
O=C(CCNC(=O)c1ccccc1Cl)Nc1cccc(C(F)(F)F)c1	91	15	65*	1	1	103
COc1cccc(C2CC(c3cccs3)=NN2C(=O)CSC2=NN3CCCC(=O)N=C3S2)c1OC (stereo unspecified)	83	4	3	1	-3	88
COC(=O)CCN1CCN(S(=O)(=O)c2ccccc2Br)CC1	.	-2	-10	1	-3	.
CN(C)S(=O)(=O)c1ccc(NC(=O)c2ccc(Br)o2)cc1	94	-2	-2	1	-3	104
O=C(Cc1ccccc1)NNC1CC(=O)N(c2ccc(Cl)cc2)C1=O (stereo unspecified)	.	-8	-7	1.1	-7	.
CCC(=O)Nc1nc2ccccc2n1Cc1ccc(Cl)cc1	.	-8	99*	1	-3	.
CCOC(=O)C1CCCN(Cc2cccc(Cl)c2)C1 (stereo unspecified)	99	-13	-1	1	-4	88

High-throughput results: PubChem BioAssay, several laboratories
